Test results reported in ChEMBL document CHEMBL1135898, “Synthesis and antimycobacterial activity of 6-arylpurines: the requirements for the N-9 substituent in active antimycobacterial purines” (J Med Chem, 2002).
Converted amounts (≈) assume the structure as drawn.

Columns and labels:
[1] = test system: K562; assay: Cytostatic activity against chronic myelogenous leukemia cells (K-562) based on its ability to inhibit [3H]thymidine incorporation (at 1.0 g/ml); assay type: functional, cell-based; details: Homo sapiens
Summary of the method: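 K-562 leukemia cells; inhibition of [3H]thymidine incorporation measured at 1.00 μg/mL instead of the usual 10 μg/mL because of low compound solubility.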

[2] = test system: Vero; assay: Minimum inhibitory concentration for testing cytotoxicity in VERO cells; assay type: functional, cell-based; details: Chlorocebus sabaeus
Summary of the method: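 VERO cells exposed 72 h to compound at concentrations up to 62.5 μg/mL. Viability read by cellular MTT conversion to formazan, and an IC50 was derived.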

[3] = Selectivity Index, SI = IC50:MIC.ND means not determined.; assay type: functional
[4] = test system: K562; assay: Cytostatic activity against chronic myelogenous leukemia cells (K-562) based on its ability to inhibit [3H]thymidine incorporation.; assay type: functional, cell-based; details: Homo sapiens
Summary of the method: (§1)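 K-562 chronic myelogenous leukemia cells; cytostatic effect read as inhibition of [3H]thymidine incorporation. Reported as percent inhibition at 10 μg/mL, with EC50 derived only for the more toxic compounds.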

[5] = test system: Lacticaseibacillus casei; assay: Minimum Inhibitory Concentration against drug-resistant strain of Lactobacillus casei; assay type: functional
[6] = test system: Mycobacterium tuberculosis; assay: Concentration effecting 99% reduction of Mycobacterium tuberculosis strain Erdman, growth in monolayers of mouse bone marrow macrophages after 7 days; assay type: functional; details: 168 h
[7] = test system: Mycobacterium tuberculosis; assay: Concentration effecting 90% reduction of Mycobacterium tuberculosis strain Erdman, growth in monolayers of mouse bone marrow macrophages after 7 days; assay type: functional; details: 168 h
[8] = test system: K562; assay: Cytostatic activity against chronic myelogenous leukemia cells (K-562) based on its ability to inhibit [3H]thymidine incorporation; assay type: functional, cell-based; details: Homo sapiens; summary of the method: as §1
[9] = test system: Mycobacterium tuberculosis; assay: Percent inhibition of Mycobacterium tuberculosis H37Rv at 6.25 µg/ml concentration in BACTEC 12B medium using microplate alamar blue assay; assay type: functional
Summary of the method: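 Primary screen at single concentration 6.25 μg/mL against M. tuberculosis H37Rv (ATCC 27294) in BACTEC 12B medium, read by microplate alamar blue assay; fluorescent compounds instead tested in BACTEC 460 radiometric system. Percent growth inhibition reported.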

[10] = test system: Mycobacterium tuberculosis; assay: Antibacterial activity against Mycobacterium tuberculosis H37Rv in BACTEC 12B medium using microplate alamar blue assay; assay type: functional
Summary of the method: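 MIC against M. tuberculosis H37Rv (ATCC 27294) by microplate alamar blue assay (MABA) in BACTEC 12B medium; compounds reaching ≥90% inhibition in the primary screen were re-tested at lower concentrations. MIC defined as minimum concentration giving 90% inhibition of growth; rifampin reference.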

c1ccc(Cn2cnc3c(-c4cccs4)ncnc32)cc1
IC50 [1]: < 10 µg/mL | IC50 [2]: > 10 µg/mL | Selectivity index [3]: > 1.6

Clc1nc(-c2ccco2)c2ncn(Cc3ccccc3)c2n1
IC50 [4]: 27 µg/mL (≈ 86.9 µM) | MIC [5]: > 10 µg/mL | EC99 [6]: 8.46 µg/mL | EC90 [7]: 0.038 µg/mL (≈ 0.122 µM)

c1ccc(Cn2cnc3c(-c4ccco4)ncnc32)cc1 [9-BENZYL-6-(FURAN-2-YL)-9H-PURINE]
IC50 [8]: 59 µg/mL (≈ 214 µM) | Selectivity index [3]: 2.7

CC(=O)OC[C@H]1O[C@@H](Cn2cnc3c(-c4ccccc4)ncnc32)[C@H](OC(C)=O)[C@@H]1OC(C)=O
Inhibition [9]: 4%

OC[C@H]1OC(n2cnc3c(-c4ccco4)nc(Cl)nc32)[C@H](O)[C@@H]1O (stereo partly drawn)
IC50 [4]: 100 µg/mL (≈ 283 µM) | Inhibition [9]: 7%

OC[C@H]1OC(n2cnc3c(-c4ccco4)ncnc32)[C@H](O)[C@@H]1O (stereo partly drawn)
Inhibition [9]: 0%

c1ccc(Cn2cnc3c(-c4ccccc4)ncnc32)cc1
IC50 [1]: < 10 µg/mL

Clc1nc(-c2ccccc2)c2ncn(Cc3ccccc3)c2n1
IC50 [4]: 76 µg/mL (≈ 237 µM)

OC[C@H]1O[C@@H](n2cnc3c(-c4ccccc4)ncnc32)[C@H](O)[C@@H]1O
IC50 [8]: 99 µg/mL (≈ 302 µM)

CO[C@H]1/C=C/O[C@@]2(C)Oc3c(C)c(O)c4c(O)c(c(/C=N/N5CCN(C)CC5)c(O)c4c3C2=O)NC(=O)/C(C)=C\C=C\[C@H](C)[C@H](O)[C@@H](C)[C@@H](O)[C@@H](C)[C@H](OC(C)=O)[C@@H]1C [RIFAMPIN]
MIC [10]: 0.25 µg/mL (≈ 0.304 µM)

c1csc(-c2[nH]cnc3ncnc2-3)c1
IC50 [8]: < 10 µg/mL

C=CCn1cnc2c(-c3ccco3)ncnc21
IC50 [8]: 11 µg/mL (≈ 48.6 µM)

c1ccc(CCn2cnc3c(-c4ccco4)ncnc32)cc1
IC50 [8]: 53 µg/mL (≈ 183 µM)

Cn1cnc2c(-c3ccco3)ncnc21
IC50 [8]: < 10 µg/mL

c1ccc(-c2ncnc3c2ncn3C2CCOCC2)cc1
IC50 [8]: < 10 µg/mL

c1coc(-c2ncnc3c2ncn3CC2CCCCC2)c1
IC50 [8]: 60 µg/mL (≈ 213 µM)
